A selection: hits, their analogues and other compounds. The true share with any hit is near 0.55%.
OXTR ag – human OXTR agonists, primary screen, fluorescence, CHO-OTR cells, Fluo-8 calcium | Oxytocin receptor (Homo sapiens), P30559 | Fluo-8 calcium fluorescence; normalized: DMSO 0%, oxytocin 100% | activation, % at 3 µM | 320,000 compounds, 0.32% hits | AID 2435, 2010;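 active = activation above the mean of all tested compounds plus 3 SD, cutoff set per screening run, cut at about 20% in these data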;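 note: peak over basal fluorescence ratio from a 100 s FLIPR kinetic read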
OXTR potentiate – human OXTR potentiators, primary screen, fluorescence, CHO-OTR cells, Fluo-8 calcium; Oxytocin receptor (Homo sapiens), P30559; Fluo-8 calcium fluorescence, potentiator mode; 0% = oxytocin EC15, 100% = EC100; activation, % at 3 µM; 320,000 compounds, 0.061% hits;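 active = activation above that plate's cutoff, the mean activation of tested compounds plus 3 SD, cut at about 6.6% in these data, passing the limit was not always enough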;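 note: 100% uses oxytocin at 75 nM as the full agonist control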
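Replication – single well per compound, singlicate · Assay system – CHO cell line stably expressing human OTR · Timing – 6 min pre-incubation, 100 s read · Measure – normalized max/min fluorescence ratio, % activation · Doses – 3.0 µM, one dose · Detection – Fluo-8 calcium dye fluorescence · Probe or stimulus – oxytocin near EC15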
V1R ag counter – agonists of human V1a receptor, primary screen, counter-screen for OXTR agonist project, fluorescence, CHO-V1R cells; Vasopressin V1a receptor (Homo sapiens), P37288; 320,000 compounds, 0.25% hits; AID 2797, 2010; Fluo-8 calcium fluorescence, agonist mode; 0% DMSO, 100% 3 nM vasopressin; activation, % at 3 µM;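 active = activation above the mean activation of all tested compounds plus 3 SD, per screening run, cut at about 20% in these data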;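 note: signal is peak over basal fluorescence ratio across a 100 second FLIPR read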
Target sequence (P37288 whole entry, looked up): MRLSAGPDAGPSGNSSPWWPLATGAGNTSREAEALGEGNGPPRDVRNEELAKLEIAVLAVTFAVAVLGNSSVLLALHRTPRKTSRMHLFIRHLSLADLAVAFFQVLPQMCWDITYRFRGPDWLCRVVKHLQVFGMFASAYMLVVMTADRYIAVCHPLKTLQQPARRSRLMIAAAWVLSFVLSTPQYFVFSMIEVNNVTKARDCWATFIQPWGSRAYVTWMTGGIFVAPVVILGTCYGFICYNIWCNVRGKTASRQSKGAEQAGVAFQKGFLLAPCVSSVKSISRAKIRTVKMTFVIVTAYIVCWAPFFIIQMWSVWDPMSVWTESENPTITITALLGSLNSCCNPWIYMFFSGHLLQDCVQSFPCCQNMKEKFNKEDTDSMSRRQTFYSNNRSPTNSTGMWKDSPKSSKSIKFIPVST
zfTRPN1 agonist – zebrafish TRPN1 channel agonists, primary screen, cell-based, HEK293, calcium fluorescence | AID 1424, 2008 | transient receptor potential cation channel N1 (TRPN1/NompC), Danio rerio | 220,000 compounds, 0.18% hits | activation, % at 3 µM | HEK293 zebrafish TRPN1-YFP, Fluo-8 calcium fluorescence; 100% = response to 87 µM carbachol;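 active = activation above its plate's cutoff, the mean activation of test wells on that plate plus 3 SD, cut at about 19% in these data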;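 note: 0% = DMSO alone and 100% = 87 µM carbachol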
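System: zebrafish TRPN1-YFP in HEK293 cells / Dosing: 3 µM single point / Timing: dye loading 1 h at 37 °C, then 30 min room temperature / Signal: Fluo-8 calcium fluorescence, excitation 470-495 nm, emission 515-575 nm / Read-out basis: percent activation from peak over basal fluorescence ratio, control-normalized / Control set: high carbachol 87 µM, low DMSO alone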
TRPML3 ag – human TRPML3 channel agonists, primary screen, cell-based, HEK293 TRPML3-YFP, Fluo-8 calcium fluorescence, 3 µM; 100% = the carbachol control signal; activation, % at 3 µM; 220,000 compounds, 0.29% hits; AID 1448, 2008;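 active = activation above its plate's cutoff, the mean activation of the plate's test wells plus 3 SD, cut at about 12% in these data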;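 note: 0% = DMSO only wells and 100% = carbachol wells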
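system = HEK293 cells stably carrying human TRPML3-YFP | doses = one concentration, 3 µM nominal, 0.3% DMSO | timing = dye loading 1 h 37 °C then 30 min ambient, 125 s read | detection = Fluo-8 calcium dye fluorescence, ex 470-495, em 515-575 nm | benchmarks = high control carbachol 87 µM, low control DMSO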
TRPN1 counter – zebrafish TRPN1 channel agonists, counter-screen for TRPML3 agonist project, cell-based, HEK293 TRPN1-YFP, Fluo-8 calcium; 310 compounds, 10% hits; shares compounds with TRPML3 ag; Fluo-8 calcium fluorescence; scaled: carbachol wells 100%, DMSO wells 0%; activation, % at 3 µM;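 active = mean activation over replicates above a set limit taken from the earlier TRPN1 channel primary screen, cut at about 19% in these data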;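 note: 100% = carbachol and 0% = 0.3% DMSO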
TRPML3 ag conf – human TRPML3 channel agonists, confirmation, cell-based, HEK293 TRPML3-YFP, Fluo-8 calcium, triplicate. shares compounds with TRPML3 ag. activation, % at 3 µM. Fluo-8 calcium fluorescence; 100% set by carbachol, 0% by DMSO. 310 compounds, 80% hits;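 active = activation above a set limit derived from the earlier primary screen, cut at about 12% in these data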
OXTR ag confirm – human OXTR agonists, confirmation, fluorescence, CHO-OTR cells, triplicate. shares compounds with OXTR ag. 390 compounds, 20% hits. activation, % at 3 µM. AID 434963, 2010. Fluo-8 calcium fluorescence, agonist;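 active = mean activation above about 20% derived from the earlier single-dose screen, limit read from the data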;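 note: peak over minimum fluorescence ratio per well during a 100 second FLIPR read; 0% = DMSO alone and 100% = oxytocin high control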
V1aR counter 3x – V1a receptor agonists, calcium signal, counter-screen for OXTR agonist project, triplicate, fluorescence, CHO-V1R cells; Fluo-8 calcium fluorescence; 390 compounds, 10% hits; shares compounds with OXTR ag; AID 434991, 2010; activation, % at 3 µM;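 active = mean activation over triplicate exceeds the hit threshold set in the earlier primary screen, cut at about 20% in these data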;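 note: peak over basal fluorescence ratio within a 100 second read; 0% = DMSO alone and 100% = 3 nM vasopressin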
OXTR pot cf – human OXTR potentiators, confirmation, fluorescence, CHO-OTR cells, triplicate; Fluo-8 calcium fluorescence, potentiation; scaled from low-dose to maximal oxytocin; activation, % at 3 µM; 180 tested, under 10 active; shares compounds with OXTR potentiate; AID 434985, 2010;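 active = mean percent activation over triplicates above a cutoff set from solvent-only control plates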;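 note: compounds tested in the presence of an EC15 dose of oxytocin; 0% = EC15 oxytocin with DMSO and 100% = EC100 oxytocin with DMSO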
Numbers without * were called inactive; nt = not tested or not shown.

SMILES	OXTR ag	OXTR potentiate	V1R ag counter	zfTRPN1 agonist	TRPML3 ag	others
COc1ccc(C(c2c(O)c3ccccc3oc2=O)c2c(C)n(C)n(-c3ccccc3)c2=O)cc1 (configuration not stated)	-1	12*	-1	0	0	OXTR pot cf=-10
O=C1NC(=O)N(c2ccc(Cl)cc2)C(=O)/C1=C\c1ccc(Sc2nc3ccccc3[nH]2)o1	29*	-16	36*	22*	12*
CN1CCC(C)(O)C2CCCCC21 (configuration not stated)	0	3	1	1	1
COc1ccc(CCNCc2cccn2C)cc1OC	0	-7	1	nt	nt
CN1/C(=C\C=C\C2=[N+](C)c3ccc4ccccc4c3C2(C)C)C(C)(C)c2ccccc21	81*	-24	59*	24*	29*
Cc1nc2cc(C(F)(F)F)ccc2n1C1CCN(Cc2nnnn2Cc2cccs2)CC1	33*	-12	37*	6	4
FC(F)(F)c1cccc(C2NCc3ccccc3-n3cccc32)c1 (configuration not stated)	-2	-21	0	nt	nt
CCN1C[C@]2(COC)CC[C@H](OC)[C@@]34C5C[C@H]6C(=O)C5[C@](O)(C[C@H]6OC)[C@@](O)(C(OC)C23)[C@@H]14 (some centres not stated)	0	-6	-1	nt	nt
O=C1CCCN1CC#CCN1CCCC1	1	-12	0	3	27*	TRPN1 counter=6;TRPML3 ag conf=35*
CCOc1ccc(NC(=O)c2c(O)[nH]c(=O)[nH]c2=O)cc1	-1	-1	0	nt	nt
O=C(COc1ccc(Br)cc1)N1CCN(Cc2c[nH]c3ccccc23)CC1	10	-24	5	1	1
CCOC(=O)c1ccc(NC(=O)c2c(O)[nH]c(=O)[nH]c2=O)cc1	1	-15	1	308*	247*
CCCCCn1c(=O)c(C(=O)Nc2ccccc2C)c(O)c2ccccc21	-1	-6	0	nt	nt
CNc1ccc2oc(C[C@H]3O[C@@]4(CC[C@H]3C)O[C@H]([C@H](C)C(=O)c3ccc[nH]3)[C@H](C)C[C@H]4C)nc2c1C(=O)O	75*	-26	15	nt	nt	OXTR ag confirm=122*;V1aR counter 3x=134*
CN1/C(=C\C=C2C(=O)NC(=O)NC2=O)C(C)(C)c2ccccc21	25*	-14	32*	42*	17*
O=C1CC2OCC=C3CN4CCC56c7cc([N+](=O)[O-])ccc7N1C5C2C3CC46 (configuration not stated)	0	4	0	-1	0
O=C1/C(=C\c2ccccc2)C2OCC=C3CN4CCC56c7ccccc7N1C5C2C3CC46 (configuration not stated)	20*	-5	14	4	2
O=C1NC(=O)N(Cc2ccc(F)cc2)C(=O)/C1=C\c1ccoc1	31*	-23	29*	13	9
CC(=NCCN(C)C)c1c(O)n(Cc2ccccc2)c(=O)[nH]c1=O	0	-3	0	1	0
Oc1ccc(C2NCc3ccccc3-n3cccc32)cc1Cl (configuration not stated)	28*	-23	17	0	1	OXTR ag confirm=10;V1aR counter 3x=2
CN1CCC2(O)OCCCC2C1 (configuration not stated)	0	-2	0	-1	0
CN1OCC2Cn3c(nc4ccccc43)C21 (configuration not stated)	0	3	0	nt	nt
COc1ccccc1CCNC(=O)CCC(=O)N1CC2C[C@@H](C1)Cn1c2cccc1=O	0	1	0	nt	nt
CCCCCCn1c(=O)c(C(=O)Nc2ncccc2C)c(O)c2ccccc21	38*	-21	46*	nt	nt
CCCCn1c(=O)c(C(=O)Nc2ncccc2C)c(O)c2ccccc21	36*	-11	39*	nt	nt
SMILES	OXTR ag	OXTR potentiate	V1R ag counter	zfTRPN1 agonist	TRPML3 ag	others
O=c1cccc2n1CC1CC2CN(c2ncnc3c2cnn3-c2ccc(Cl)cc2)C1 (configuration not stated)	0	-14	0	nt	nt
Cc1nc2cc(C(F)(F)F)ccc2n1C1CCN(Cc2nnnn2Cc2ccc3c(c2)OCO3)CC1	5	-22	5	4	2
CCOC(=O)C(=CNc1ccc(C(O)(C(=O)OCC)C(F)(F)F)cc1C)C(=O)OCC (configuration not stated)	-1	-4	0	-2	-1
O=C(COc1ccc2ccccc2c1)N1CCN(Cc2c[nH]c3ccccc23)CC1	24*	-18	9	1	2	OXTR ag confirm=10;V1aR counter 3x=4
O=C(c1cc(=O)[nH]c2ccc(Br)cc12)N1CCC2(CC1)OCCO2	1	-14	1	0	1
CCOc1cc2c(cc1OCC)-n1cccc1C(c1ccc(F)c(OC)c1)NC2 (configuration not stated)	22*	-7	15	nt	nt	OXTR ag confirm=7;V1aR counter 3x=3
CC1(C)CSC(=NCc2ccccc2)N1	16	-16	14	61*	58*
c1csc(CN2CCNCC2)c1	-1	-4	6	1	1
CCCCn1c(=O)c(C(=O)NCc2ccccc2Cl)c(O)c2ccccc21	38*	-23	0	nt	nt	OXTR ag confirm=0;V1aR counter 3x=1

Assay outcomes as filed in PubChem BioAssay.
